Series [1] has as its system L1210. As to the kind of experiment: Intracellular level of conjugate in L1210 cells in the presence of DFMO at 10 uM. Type of series: functional, cell-based. Particulars: Mus musculus. Summed up:
(§1)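 L1210 cells in RPMI 1640/10% FCS with 2 mM aminoguanidine, seeded at 4 × 10⁴ cells/mL. Conjugate, with or without 5 mM DFMO, added at seeding; cells cultured 48 h, washed in cold NaCl, and extracted with 0.2 N HClO₄. Conjugate and free putrescine, spermidine and spermine quantified by ion-pair HPLC (UV 254 nm, fluorescence ex 345/em 455 nm); normalised to protein. Student's t-test, p<0.05.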

The test system of series [2] is CHO. As to the kind of experiment: Inhibition of cell growth in CHO cells in the presence of DFMO. Type of series: functional, cell-based. To be noted: Cricetulus griseus. Summed up:
(§2)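 L1210 cells seeded at 5 × 10⁴ cells/mL with conjugate added at seeding; CHO/CHO-MG plated at 2 × 10³ cells/mL with conjugate added after overnight (24 h). 5 mM DFMO added together with conjugate; medium contains 2 mM aminoguanidine. After 48 h, growth read by MTT formazan absorbance at 540 nm. IC50 is 50% growth inhibition; mean of three determinations.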

The test system of series [3] is CHO. As to the kind of experiment: Cellular uptake in CHO cells at 50 uM. In kind it is ADME, cell-based, Cricetulus griseus. Particulars: chinese hamster. Summed up: (§3)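 CHO (RPMI 1640, 10% FCS, 2 mM aminoguanidine) and CHO-MG (plus L-proline) cells seeded at 2 × 10⁵ cells/mL. Conjugate added 24 h after seeding and cells harvested 24 h later, then washed in cold 0.14 M NaCl and sonicated in 0.2 N HClO₄. Supernatant analysed by ion-pair reversed-phase HPLC (n-octanesulfonate), expressed as nmol/mg protein; mean ± SD of three determinations.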

Series [4] relates to CHO-MG. Briefly: Cellular uptake in CHO-MG cells at 50 uM. In kind it is ADME, cell-based, Cricetulus griseus. Particulars: chinese hamster. The procedure, abridged:
as §3

Series [5] can be described thus: Selectivity for uptake CHO cell line over CHO-MG cell line at 50 uM. In kind it is functional, Cricetulus griseus. Summed up: (§4)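 Ratio of intracellular conjugate level in CHO over CHO-MG cells. Both lines were exposed to conjugate 24 h after seeding at 2 × 10⁵ cells/mL, for 24 h with 2 mM aminoguanidine in the medium. Levels were measured by ion-pair HPLC of perchloric extracts and normalised to protein (nmol/mg).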

For series [6], the system named is L1210. Briefly: Intracellular level of putrescine in L1210 cells in the absence of DFMO at 10 uM. Type of series: functional, cell-based. Particulars: Mus musculus. The procedure, abridged: as §1
Series [7] has as its system L1210. Briefly: Intracellular level of putrescine in L1210 cells in the presence of DFMO at 10 uM. Type of series: functional, cell-based. To be noted: Mus musculus. The procedure, abridged:
as §1

In series [8] the test system is L1210. As to the kind of experiment: Intracellular level of spermine in L1210 cells in the absence of DFMO at 10 uM. Type of series: functional, cell-based. To be noted: Mus musculus. Summed up: as §1
In series [9] the test system is L1210. Briefly: Intracellular level of conjugate in L1210 cells in the absence of DFMO at 10 uM. Type of series: functional, cell-based. Particulars: Mus musculus. Summed up:
as §1

Series [10] deals with L1210. As to the kind of experiment: Intracellular level of spermine in L1210 cells in the presence of DFMO at 10 uM. To be noted: Mus musculus. In kind it is functional, cell-based. Summed up:
as §1

The subject of series [11] is L1210. As to the kind of experiment: Inhibition of cell growth in L1210 cells in the presence of DFMO. Type of series: functional, cell-based. To be noted: Mus musculus. Summed up: as §2
Series [12] has as its target Phosphodiesterase 1 (Bos taurus, UniProt Q01061+P14100). Briefly: Inhibition of bovine calmodulin-activated cAMP dependent phosphodiesterase. Type of series: protein assay. Summed up: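 Crude bovine heart PDE preparation containing calmodulin and Ca²⁺ (0.2 milliunit). Incubated 20 min at 37 °C with 0.1 mM [8-³H]cAMP and graded drug concentrations in 30 mM Tris-HCl, 3 mM MgSO₄, 0.6 mM AMP. Stopped with ZnSO₄; Ba(OH)₂ precipitated AMP with BaSO₄; supernatant radioactivity counted. IC50 is the concentration giving 50% inhibition.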

Series [13] concerns CHO-MG. Briefly: Inhibition of cell growth in CHO-MG cells in the presence of DFMO. To be noted: Cricetulus griseus. In kind it is functional, cell-based. The procedure, abridged: as §2
Series [14] has as its system L1210. As to the kind of experiment: Intracellular level of spermidine in L1210 cells in the absence of DFMO at 10 uM. Type of series: functional, cell-based. To be noted: Mus musculus. Summed up:
as §1

In series [15] the test system is L1210. As to the kind of experiment: Intracellular level of spermidine in L1210 cells in the presence of DFMO at 10 uM. Type of series: functional, cell-based. To be noted: Mus musculus. Summed up:
as §1

For series [16], the system named is L1210. As to the kind of experiment: Intracellular level of conjugate in L1210 cells in the presence of DFMO at 25 uM. In kind it is functional, cell-based. Particulars: Mus musculus. The procedure, abridged: as §1
For series [17], the system named is L1210. As to the kind of experiment: Intracellular level of putrescine in L1210 cells in the absence of DFMO at 25 uM. To be noted: Mus musculus. In kind it is functional, cell-based. The procedure, abridged:
as §1

The subject of series [18] is L1210. Briefly: Intracellular level of spermidine in L1210 cells in the presence of DFMO at 25 uM. To be noted: Mus musculus. Type of series: functional, cell-based. Summed up: as §1
Series [19] concerns L1210. As to the kind of experiment: Intracellular level of spermine in L1210 cells in the absence of DFMO at 25 uM. Type of series: functional, cell-based. To be noted: Mus musculus. The procedure, abridged: as §1
The subject of series [20] is L1210. As to the kind of experiment: Intracellular level of spermine in L1210 cells in the presence of DFMO at 25 uM. In kind it is functional, cell-based. To be noted: Mus musculus. Summed up:
as §1

The nature of series [21]: Selectivity for uptake in CHO cell line over CHO-MG cell line at 25 uM. Type of series: functional, Cricetulus griseus. Summed up: as §4
Series [22] relates to CHO. As to the kind of experiment: Cellular uptake in CHO cells at 25 uM. In kind it is ADME, cell-based, Cricetulus griseus. Particulars: chinese hamster. The procedure, abridged: as §3
Series [23] deals with CHO-MG. As to the kind of experiment: Cellular uptake in CHO-MG cells at 25 uM. Particulars: chinese hamster. In kind it is ADME, cell-based, Cricetulus griseus. Summed up: as §3
For series [24], the system named is L1210. Briefly: Intracellular level of putrescine in L1210 cells in the presence of DFMO at 25 uM. In kind it is functional, cell-based. To be noted: Mus musculus. The procedure, abridged: as §1
Series [25] concerns L1210. As to the kind of experiment: Intracellular level of spermidine in L1210 cells in the absence of DFMO at 25 uM. Particulars: Mus musculus. Type of series: functional, cell-based. The procedure, abridged:
as §1

In series [26] the test system is L1210. As to the kind of experiment: Intracellular level of conjugate in L1210 cells in the absence of DFMO at 25 uM. In kind it is functional, cell-based. To be noted: Mus musculus. Summed up:
as §1

In series [27] the test system is L1210. As to the kind of experiment: Intracellular level of spermine in L1210 cells in the absence of DFMO at 20 uM. In kind it is functional, cell-based. Particulars: Mus musculus. Summed up:
as §1

Series [28] concerns L1210. As to the kind of experiment: Intracellular level of spermine in L1210 cells in the presence of DFMO at 20 uM. In kind it is functional, cell-based. To be noted: Mus musculus. The procedure, abridged: as §1
For series [29], the system named is L1210. Briefly: Intracellular level of conjugate in L1210 cells in the absence of DFMO at 20 uM. To be noted: Mus musculus. In kind it is functional, cell-based. The procedure, abridged: as §1
Series [30] concerns L1210. Briefly: Intracellular level of polyamine in L1210 cells in the presence of DFMO at 20 uM. In kind it is functional, cell-based. To be noted: Mus musculus. Summed up: as §1
In series [31] the test system is L1210. As to the kind of experiment: Intracellular level of putrescine in L1210 cells in the absence of DFMO at 20 uM. Type of series: functional, cell-based. To be noted: Mus musculus. Summed up: as §1
The test system of series [32] is L1210. Briefly: Intracellular level of putrescine in L1210 cells in the presence of DFMO at 20 uM. Particulars: Mus musculus. Type of series: functional, cell-based. Summed up: as §1
Series [33] relates to L1210. Briefly: Intracellular level of spermidine in L1210 cells in the absence of DFMO at 20 uM. In kind it is functional, cell-based. Particulars: Mus musculus. The procedure, abridged: as §1
In series [34] the test system is L1210. Briefly: Intracellular level of spermidine in L1210 cells in the presence of DFMO at 20 uM. Type of series: functional, cell-based. Particulars: Mus musculus. Summed up:
as §1

pIC50: −log10 of the molar value. A value given as a limit tells only on which side of the number the result lay.

Among the data in ChEMBL document CHEMBL1148584, “Effect of polyamine homologation on the transport and biological properties of heterocyclic amidines” (J Med Chem, 2006) are Drug uptake, IC50 and Selectivity ratio values, retold here.

What is called pIC50 is −log10 of the IC50, conventionally taken in molar units. The IC50 is the concentration at which inhibition is half-maximal. A higher IC50 goes with weaker potency. For the molecule `CC1C[C@]2(C)C(NCCCNCCCCNCCCN)=Nc3ccccc3[C@@H]2N(C)c2ccccc21` (some centres not stated), the Drug uptake in series [1] was 1.5 nmol/mg; in [3] it was 0.66 nmol/mg; in series [4] it was 0.66 nmol/mg; in series [6] it was 1.5 nmol/mg; in [7], 0.04 nmol/mg; in series [8] it was 9.7 nmol/mg. Besides, the Drug uptake amounted to 0.59 nmol/mg in series [9], 5.8 nmol/mg in series [10], 18 nmol/mg in series [14] and 0.49 nmol/mg in [15]. In addition, the pIC50 was 5.04 in series [2], 6.00 in [11] and 4.57 in [13]. For the same molecule, the Selectivity ratio in series [5] was 1. Also, in series [12], the IC50 stood at 19 µM.

In the case of `CN(c1ccccc1)C1c2ccccc2N=C(NCCCNCCCCN)C1(C)C` (configuration not stated), the Drug uptake was determined as 0.66 nmol/mg in series [16]; 0.65 nmol/mg in [17]; 1.4 nmol/mg in [18]; 10 nmol/mg in series [19]; 10 nmol/mg in series [20]; 2.9 nmol/mg in series [22]. Moreover, the Drug uptake in series [23] is 3.1 nmol/mg; in series [24], 0.12 nmol/mg; in series [25] it was 21 nmol/mg; in [26], 0.64 nmol/mg. For the same molecule, the Selectivity ratio in series [21] is given as 1. This molecule also had an IC50 in [12] of 30 µM. In addition, the pIC50 in series [13] is less than 4.00.

`CNc1cccc2c1[C@H](C)C[C@]1(C)C(NCCCCN)=Nc3ccccc3[C@H]21`: the values for the negative logarithm of the IC50 (pIC50) in series [2], in [11] and in series [13] were 4.24, 4.25 and 4.52, respectively. Moreover, the Drug uptake in series [27] is 8.9 nmol/mg; in series [28], 10 nmol/mg; in [29], 23 nmol/mg; in series [30], 8.2 nmol/mg; in [22] it was 8.1 nmol/mg; in [23], 7.2 nmol/mg. The Drug uptake in series [31] was 1.6 nmol/mg; in series [32] it was 1 nmol/mg; in [33], 14 nmol/mg; in series [34] it was 2.1 nmol/mg. Further, in [21], the Selectivity ratio turned out to be 1.1. In [12], this molecule returned an IC50 of 70 µM.

In turn, `NCCCNCCCCNCCCN` [SPERMINE] showed an IC50 in [12] of more than 500 µM. Moreover, the pIC50 in [13] is less than 4.00.

In series [12], `CC1C[C@]2(C)C(NCCCO)=Nc3ccccc3[C@@H]2N(C)c2ccccc21` (some centres not stated) yielded an IC50 of more than 500 µM.

In series [12], `OCCCNC1=Nc2ccccc2CC1` returned an IC50 of more than 500 µM.

For the molecule `CNc1cccc2c1[C@H](C)C[C@]1(C)C(NCCCNCCCCNCCCN)=Nc3ccccc3[C@H]21`, the Drug uptake in series [1] was determined as 2.1 nmol/mg; in series [6], 1.4 nmol/mg; in series [7], 0.04 nmol/mg; in series [8], 8.2 nmol/mg; in series [9] it was 0.95 nmol/mg; in series [10], 7.3 nmol/mg. Also, the Drug uptake in [22] is 2.2 nmol/mg; in series [23], 2.1 nmol/mg; in series [14], 16 nmol/mg; in series [15], 0.51 nmol/mg. In addition, the pIC50 in series [2] was 4.96; in [11], 5.62; in [13], 4.64. The Selectivity ratio in series [21] is given as 1. Besides, the IC50 in [12] amounted to 10 µM.
